Data set [1] has as its system HeLa. Nature of the data set: Cytotoxicity against human HeLa cells upto 20 ug/plate. The format is cell-based. In short, it runs like this:
(§1)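 Cytotoxicity was judged in the plaque-assay plates: confluent M-HeLa monolayers under agarose overlay with sample added from EtOH doubling dilutions (≤1% EtOH), 72 h at 33°, then formol-saline fixed and methyl violet stained. Monolayers were inspected for cell destruction, altered appearance or thinning relative to cell controls (no virus, no sample) and virus controls, up to the top plate concentration.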

A further data set relates to rhinovirus A1B. Description: Antiviral activity against Rhinovirus 1B infected in human HeLa cells assessed as reduction in plaque formation per plate after 72 hrs. Also on record: ED50: unit: ug/plate. The format is functional, organism-based, Human rhinovirus 1B. In short, it runs like this: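 M-HeLa cells were seeded at 10⁶ per plate in MEM with 10% FCS and grown to confluence overnight. They were infected with RV1B at 100-200 pfu/plate for 1 h. Excess virus was replaced with an agarose overlay (MEM, FCS, tryptose broth) holding serial doubling dilutions from EtOH, final EtOH ≤1%. Plates ran 72 h at 33°, then were formol-saline fixed and methyl violet stained.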

The subject of data set [2] is HeLa. Description: Cytotoxicity against human HeLa cells upto 1.35 ug/plate. Format: cell-based. In short, it runs like this:
as §1

Turning to `C=C(CCC=C(C)C)[C@H]1CC=C(C)CC1`, in the data set on HeLa [1], the Activity result is given as “Non-toxic”. Besides, the ED50 in the data set with rhinovirus A1B was found to be 14.3 µg.

For the molecule `CC(C)=CCC[C@@H](C)c1ccc(C)cc1`, the Activity result in the data set with HeLa [1] is “Non-toxic”. In addition, the ED50 in the data set with rhinovirus A1B worked out at 20.4 µg.

As for `C=C1C=C[C@H]([C@H](C)CCC=C(C)C)CC1`, the Activity result with HeLa [1] was “Non-toxic”. For the same molecule, in the data set on rhinovirus A1B, the ED50 was 0.9 µg. For the same molecule, in the data set with rhinovirus A1B (Rhinovirus A, HeLa, 72 h), the IC50 is 440 nM.

In the case of `CC(C)=CCC[C@@H](C)[C@H]1C=CC(C)=CC1`, in the data set with HeLa [1], the Activity result is listed as “Non-toxic”. The ED50 in the data set with rhinovirus A1B amounted to 1.9 µg.

On to `c1ccc(C2CCc3ccccc3O2)cc1` (stereo unspecified) [FLAVANE], for which the Activity result with HeLa [2] is “Non-toxic”. For the same molecule, the ED50 in the data set with rhinovirus A1B came to 0.27 µg.

Usually IC50 stands for the concentration needed to halve the response being measured.

Values taken from ChEMBL document CHEMBL1149070, “Isolation of antirhinoviral sesquiterpenes from ginger (Zingiber officinale)” (J Nat Prod, 1994).
